Results pooled from the literature.
Effect on: cell growth or viability

SMILES | cell line | technique | time | IC50 [nM]
Nc1ccc(/C=C/C(=O)N2CCc3c(oc4c(-c5ccc(F)cc5)cc(-c5ccc(C(=O)N6CCC(F)(F)CC6)nn5)cc34)C2)cn1 | MIA PaCa-2 | CCK-8 | 72 h | 230
COc1cc2c3c(n(CCCNC(C)C)c(=O)c2cc1OC)-c1nc2c(cc1C3=O)OCO2 | MOLT-4 | MTS | 72 h | 19
Cc1sc2c(c1C)C(c1ccc(Cl)cc1)=N[C@@H](CC(=O)NCCCCCCCCNC(=O)COc1cccc3c1C(=O)N(C1CCC(=O)NC1=O)C3=O)c1nnc(C)n1-2 (stereo partly shown) | MOLT-4 | ATP luminescence | – | 23
COc1ccc(-c2cc(C(=O)Nc3ccccc3)c3cc(-c4ccccc4)ccc3n2)cc1 | MIA PaCa-2 | MTT | 48 h | 48300
COc1cc2c3c(n(CCCn4ccnc4)c(=O)c2cc1OC)-c1nc2c(cc1C3=O)OCO2 | MOLT-4 | MTS | 72 h | 43
C=C(F)C(=O)N1CCN(c2nc(OC[C@@H]3CCCN3C)nc3c2CCN(c2cccc4cccc(Cl)c24)C3)C[C@@H]1CC#N | SW837 | ATP luminescence | – | 86.2
COc1cc([C@@H]2c3cc4c(cc3[C@@H](O[C@@H]3O[C@@H]5CO[C@@H](C)O[C@H]5[C@H](O)[C@H]3O)[C@H]3COC(=O)[C@H]23)OCO4)cc(OC)c1O | T47D | MTT | 48 h | 79000
O=C(Nc1ccccc1)c1cc(-c2ccccc2)nc2ccc(-c3ccccc3)cc12 | MIA PaCa-2 | MTT | 48 h | > 50000
Nc1ccc(/C=C/C(=O)N2CCc3c(oc4c(-c5ccc(F)cc5)cc(-c5ccc(C(=O)N6CCC(F)(F)CC6)cc5F)cc34)C2)cn1 | MIA PaCa-2 | CCK-8 | 72 h | 2660
COc1ccc(-c2cc(C(=O)Nc3ccccc3)c3cc(-c4cc(C)ccc4F)ccc3n2)cc1 | MIA PaCa-2 | MTT | 48 h | > 50000
COc1cc2c3c(n(CCCNCCO)c(=O)c2cc1OC)-c1nc2c(cc1C3=O)OCO2 | MOLT-4 | MTS | 72 h | 12
CC1(C)CCC(c2ccc(Cl)cc2)=C(CN2CCN(c3ccc(C(=O)NS(=O)(=O)c4ccc(N[C@H](CCN5CCOCC5)CSc5ccccc5)c(S(=O)(=O)C(F)(F)F)c4)cc3)CC2)C1 | human Platelet | MTS | 24 h | 6.4
COc1ccc(-c2cc(C(=O)Nc3ccccc3)c3cc(-c4ccc(Cl)cc4)ccc3n2)cc1 | MIA PaCa-2 | MTT | 48 h | > 50000
CCNCCCn1c2c(c3cc(OC)c(OC)cc3c1=O)C(=O)c1cc3c(nc1-2)OCO3 | KMS-27 | MTS | 72 h | 141
COc1ccc(-c2cc(C(=O)Nc3ccccc3)c3cc(-c4cc(F)ccc4OC)ccc3n2)cc1 | MIA PaCa-2 | MTT | 48 h | > 50000
[NH2][Pt]([NH2])([Cl])[Cl] | LNCaP | MTT | 72 h | 10200
Nc1ccc(/C=C/C(=O)N2CCc3c(oc4c(-c5ccc(F)cc5)cc(-c5ncc(C(=O)N6CCC(F)(F)CC6)cn5)cc34)C2)cn1 | MIA PaCa-2 | CCK-8 | 72 h | 4460
COc1cc2c3c(n(CCCN4CCOCC4)c(=O)c2cc1OC)-c1nc2c(cc1C3=O)OCO2 | MOLT-4 | MTS | 72 h | 113
C=CC(=O)N1CCN(c2nc(=O)n(-c3c(C)ccnc3C(C)C)c3nc(-c4c(O)cccc4F)c(F)cc23)[C@@H](C)C1 | MIA PaCa-2 | ATP luminescence | – | 23.5
